Experimental findings from PubChem BioAssay AID504511 (The Scripps Research Institute Molecular Screening Center, 2011) are described below.

The CC50 is the concentration at which the toxic effect on the cells reaches its halfway point.

Activity calls are given as the source filed them.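 How the source made its calls: active means cytotoxic compound whose concentration leaving half the cells alive is below 5 µM in either medium; inactive means the rest.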

The experiment in a line: cytotoxicity in BW5147 murine T cells, late-stage follow-up, cytotoxicity control for PAFAH2 inhibitor project, cell-based, absorbance, serum-free and serum media (AID 504511). Conditions: BW5147 murine T cells viability, WST-1 absorbance. The essentials:
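System: BW5147-derived murine T cells; Buffer or medium: RPMI without or with fetal calf serum; Dosing: Seven-point fivefold dilution series, top final dose 50 µM; Timing: 48 h cell exposure, 37 °C; Technique: colorimetric WST-1 formazan absorbance; Read-out: half-cytotoxic concentration as > highest dose retaining >50% survival; Repeats: quadruplicate wells per concentration.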
A general note: Tetrazolium dyes change colour on reduction, which living cells bring about.

As to `O=C(N1CCCC1)n1ncc(-c2ccc(-c3ccccc3)cc2)n1`, the CC50 (serum-free media) was 35 µM (inactive) and the CC50 (with FCS) is > 50 µM (inactive).

For `O=C(N1CCCC1)n1ncc(-c2ccc(Oc3ccccc3)cc2)n1`, the CC50 (serum-free media) was 48 µM (inactive) and the CC50 (with FCS) was > 50 µM (inactive).
